The source made the active and inactive calls. The calls are words filed in the database; no cut-off is given here.
Tests used:
[1] = target: T1, Tyrosine-protein phosphatase non-receptor type 1 (Homo sapiens, UniProt P18031); test: Inhibition of PTP1B using p-nitrophenyl phosphate as substrate
T1 sequence (P18031 whole entry): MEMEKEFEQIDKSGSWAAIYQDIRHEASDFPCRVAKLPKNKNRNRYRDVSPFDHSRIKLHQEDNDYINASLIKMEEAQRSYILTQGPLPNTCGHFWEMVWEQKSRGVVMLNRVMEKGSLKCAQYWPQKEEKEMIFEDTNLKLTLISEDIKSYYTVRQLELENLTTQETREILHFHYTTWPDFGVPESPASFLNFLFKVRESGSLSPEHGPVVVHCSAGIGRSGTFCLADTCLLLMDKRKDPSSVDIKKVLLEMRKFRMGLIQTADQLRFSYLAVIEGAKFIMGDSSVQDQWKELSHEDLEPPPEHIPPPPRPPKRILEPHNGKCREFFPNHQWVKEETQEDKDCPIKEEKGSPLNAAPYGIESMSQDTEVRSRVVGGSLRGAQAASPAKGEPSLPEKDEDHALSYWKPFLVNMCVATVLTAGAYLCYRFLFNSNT
Outline: (§1)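 IC50 values were obtained by regression analysis and reported as mean ± SD of three replicate determinations.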

[2] = Selectivity ratio of IC50 for TCPTP to IC50 for PTP1B
[3] = target: T2, Tyrosine-protein phosphatase non-receptor type 2 (Homo sapiens, UniProt P17706); test: Inhibition of TCPTP; outline: as §1
T2 sequence (P17706 whole entry): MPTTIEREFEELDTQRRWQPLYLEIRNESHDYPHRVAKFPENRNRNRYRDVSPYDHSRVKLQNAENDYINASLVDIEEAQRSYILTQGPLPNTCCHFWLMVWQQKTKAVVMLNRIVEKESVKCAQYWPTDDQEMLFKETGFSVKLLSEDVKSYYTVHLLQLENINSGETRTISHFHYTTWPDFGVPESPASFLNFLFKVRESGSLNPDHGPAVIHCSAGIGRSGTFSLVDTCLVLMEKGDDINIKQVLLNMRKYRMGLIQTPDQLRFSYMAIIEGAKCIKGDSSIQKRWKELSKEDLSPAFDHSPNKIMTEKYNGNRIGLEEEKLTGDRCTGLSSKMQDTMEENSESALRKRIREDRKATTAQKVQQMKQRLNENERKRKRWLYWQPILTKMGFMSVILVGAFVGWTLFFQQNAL

[4] = target: T3, M-phase inducer phosphatase 2 (Homo sapiens, UniProt P30305); test: Inhibition of human recombinant CDC25B; outline: as §1
T3 sequence (P30305 whole entry): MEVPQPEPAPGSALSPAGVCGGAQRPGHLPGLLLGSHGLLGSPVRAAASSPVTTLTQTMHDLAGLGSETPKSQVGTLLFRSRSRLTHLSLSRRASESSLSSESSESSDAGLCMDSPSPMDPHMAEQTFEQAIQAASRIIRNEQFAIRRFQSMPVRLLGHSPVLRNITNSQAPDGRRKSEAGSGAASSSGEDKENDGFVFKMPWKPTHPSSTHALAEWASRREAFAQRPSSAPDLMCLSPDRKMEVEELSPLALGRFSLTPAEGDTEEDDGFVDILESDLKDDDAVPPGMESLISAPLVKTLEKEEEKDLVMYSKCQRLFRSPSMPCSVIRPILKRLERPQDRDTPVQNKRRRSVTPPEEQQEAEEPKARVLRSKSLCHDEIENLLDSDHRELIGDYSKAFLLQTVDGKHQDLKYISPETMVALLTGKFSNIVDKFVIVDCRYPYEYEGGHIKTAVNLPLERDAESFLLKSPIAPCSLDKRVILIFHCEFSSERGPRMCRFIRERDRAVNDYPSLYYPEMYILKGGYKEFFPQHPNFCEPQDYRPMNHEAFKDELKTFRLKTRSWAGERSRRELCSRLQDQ

[5] = target: T4, Tyrosine-protein phosphatase non-receptor type 6 (Homo sapiens, UniProt P29350); test: Inhibition of human recombinant SHP1 in Tris buffer of pH 8 at 20 ug/mL
[6] = target: Receptor-type tyrosine-protein phosphatase alpha (Homo sapiens) (UniProt P18433); test: Inhibition of human recombinant PTPalpha at 20 ug/mL
[7] = target: Receptor-type tyrosine-protein phosphatase F (Homo sapiens) (UniProt P10586); test: Inhibition of human recombinant LAR at 20 ug/mL
[8] = target: T4, Tyrosine-protein phosphatase non-receptor type 6; test: Inhibition of human recombinant SHP1 in Tris buffer at pH 8 using OMPF as substrate; outline: as §1
[9] = target: T5, Tyrosine-protein phosphatase non-receptor type 1 (Homo sapiens) (UniProt P18031); conditions: 2.5 to 10 uM
T5 sequence (whole entry): T1 sequence (P18031 whole entry)

[10] = target: T5, Tyrosine-protein phosphatase non-receptor type 1 (Homo sapiens); conditions: 2.5 to 10 uM; remark: listed apart in the source

T4 sequence (P29350 whole entry): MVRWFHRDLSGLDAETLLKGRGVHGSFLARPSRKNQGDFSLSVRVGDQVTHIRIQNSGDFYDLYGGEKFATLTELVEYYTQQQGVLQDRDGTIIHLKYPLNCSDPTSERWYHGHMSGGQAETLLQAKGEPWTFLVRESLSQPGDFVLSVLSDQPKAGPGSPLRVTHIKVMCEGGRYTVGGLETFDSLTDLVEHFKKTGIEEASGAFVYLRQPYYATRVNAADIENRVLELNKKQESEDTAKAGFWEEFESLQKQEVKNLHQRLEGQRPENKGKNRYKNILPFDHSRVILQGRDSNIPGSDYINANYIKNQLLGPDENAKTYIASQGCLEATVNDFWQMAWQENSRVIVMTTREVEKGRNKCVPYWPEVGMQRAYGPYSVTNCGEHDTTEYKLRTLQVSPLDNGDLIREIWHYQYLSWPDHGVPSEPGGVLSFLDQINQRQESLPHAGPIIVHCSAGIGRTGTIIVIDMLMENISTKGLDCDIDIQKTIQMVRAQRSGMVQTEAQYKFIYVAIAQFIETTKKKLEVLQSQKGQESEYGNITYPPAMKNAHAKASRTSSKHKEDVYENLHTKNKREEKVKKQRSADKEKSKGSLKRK
Sequence of Receptor-type tyrosine-protein phosphatase F (Homo sapiens) (P10586 whole entry): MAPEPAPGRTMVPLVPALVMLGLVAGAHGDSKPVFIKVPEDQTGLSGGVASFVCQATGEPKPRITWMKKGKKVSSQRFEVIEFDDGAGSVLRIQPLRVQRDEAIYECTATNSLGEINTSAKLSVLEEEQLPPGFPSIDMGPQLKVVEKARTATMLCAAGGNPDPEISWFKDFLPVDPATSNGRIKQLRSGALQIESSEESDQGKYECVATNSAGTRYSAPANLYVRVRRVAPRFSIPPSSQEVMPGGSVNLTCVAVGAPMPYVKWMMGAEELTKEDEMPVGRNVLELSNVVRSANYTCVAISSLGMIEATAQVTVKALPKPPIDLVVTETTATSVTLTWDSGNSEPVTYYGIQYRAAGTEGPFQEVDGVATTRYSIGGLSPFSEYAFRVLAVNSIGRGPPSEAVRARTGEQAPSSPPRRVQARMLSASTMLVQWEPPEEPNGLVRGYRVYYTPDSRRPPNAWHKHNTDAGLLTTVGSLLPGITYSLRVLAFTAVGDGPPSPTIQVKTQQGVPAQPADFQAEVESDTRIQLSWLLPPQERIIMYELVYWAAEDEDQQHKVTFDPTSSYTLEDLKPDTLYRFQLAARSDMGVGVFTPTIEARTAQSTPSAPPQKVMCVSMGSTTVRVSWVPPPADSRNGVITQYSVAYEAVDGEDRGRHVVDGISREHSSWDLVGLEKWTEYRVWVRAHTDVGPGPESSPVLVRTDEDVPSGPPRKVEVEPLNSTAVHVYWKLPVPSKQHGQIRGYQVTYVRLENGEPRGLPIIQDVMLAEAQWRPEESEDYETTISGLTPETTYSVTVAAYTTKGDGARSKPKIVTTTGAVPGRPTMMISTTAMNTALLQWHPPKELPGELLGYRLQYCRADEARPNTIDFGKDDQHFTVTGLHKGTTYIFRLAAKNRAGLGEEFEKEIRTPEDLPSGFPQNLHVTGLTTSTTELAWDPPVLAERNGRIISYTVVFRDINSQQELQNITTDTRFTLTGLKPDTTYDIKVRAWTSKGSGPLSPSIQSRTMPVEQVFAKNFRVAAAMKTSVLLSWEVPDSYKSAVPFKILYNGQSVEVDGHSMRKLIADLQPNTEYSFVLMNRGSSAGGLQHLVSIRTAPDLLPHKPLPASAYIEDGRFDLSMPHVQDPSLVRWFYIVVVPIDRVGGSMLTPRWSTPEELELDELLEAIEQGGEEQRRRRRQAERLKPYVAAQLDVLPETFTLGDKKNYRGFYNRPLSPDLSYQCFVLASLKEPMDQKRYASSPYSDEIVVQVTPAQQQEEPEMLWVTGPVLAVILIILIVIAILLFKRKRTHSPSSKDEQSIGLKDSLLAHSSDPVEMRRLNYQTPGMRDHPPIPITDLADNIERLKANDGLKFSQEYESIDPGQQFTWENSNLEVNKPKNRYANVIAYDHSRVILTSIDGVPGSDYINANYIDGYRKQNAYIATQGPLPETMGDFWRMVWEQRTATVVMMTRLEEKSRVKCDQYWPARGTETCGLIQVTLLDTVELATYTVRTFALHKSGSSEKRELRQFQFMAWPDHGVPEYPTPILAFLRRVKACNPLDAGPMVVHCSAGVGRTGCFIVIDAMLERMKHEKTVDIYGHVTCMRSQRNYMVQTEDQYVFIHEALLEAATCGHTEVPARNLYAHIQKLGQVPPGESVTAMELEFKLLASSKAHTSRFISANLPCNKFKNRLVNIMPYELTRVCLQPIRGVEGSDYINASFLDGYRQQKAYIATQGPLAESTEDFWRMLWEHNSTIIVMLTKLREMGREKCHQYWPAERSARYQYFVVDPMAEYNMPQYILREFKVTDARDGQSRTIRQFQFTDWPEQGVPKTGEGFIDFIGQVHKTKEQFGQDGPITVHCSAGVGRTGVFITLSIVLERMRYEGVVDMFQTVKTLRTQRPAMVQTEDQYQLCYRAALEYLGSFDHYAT
Sequence of Receptor-type tyrosine-protein phosphatase alpha (Homo sapiens) (P18433 20-802 limits assumed): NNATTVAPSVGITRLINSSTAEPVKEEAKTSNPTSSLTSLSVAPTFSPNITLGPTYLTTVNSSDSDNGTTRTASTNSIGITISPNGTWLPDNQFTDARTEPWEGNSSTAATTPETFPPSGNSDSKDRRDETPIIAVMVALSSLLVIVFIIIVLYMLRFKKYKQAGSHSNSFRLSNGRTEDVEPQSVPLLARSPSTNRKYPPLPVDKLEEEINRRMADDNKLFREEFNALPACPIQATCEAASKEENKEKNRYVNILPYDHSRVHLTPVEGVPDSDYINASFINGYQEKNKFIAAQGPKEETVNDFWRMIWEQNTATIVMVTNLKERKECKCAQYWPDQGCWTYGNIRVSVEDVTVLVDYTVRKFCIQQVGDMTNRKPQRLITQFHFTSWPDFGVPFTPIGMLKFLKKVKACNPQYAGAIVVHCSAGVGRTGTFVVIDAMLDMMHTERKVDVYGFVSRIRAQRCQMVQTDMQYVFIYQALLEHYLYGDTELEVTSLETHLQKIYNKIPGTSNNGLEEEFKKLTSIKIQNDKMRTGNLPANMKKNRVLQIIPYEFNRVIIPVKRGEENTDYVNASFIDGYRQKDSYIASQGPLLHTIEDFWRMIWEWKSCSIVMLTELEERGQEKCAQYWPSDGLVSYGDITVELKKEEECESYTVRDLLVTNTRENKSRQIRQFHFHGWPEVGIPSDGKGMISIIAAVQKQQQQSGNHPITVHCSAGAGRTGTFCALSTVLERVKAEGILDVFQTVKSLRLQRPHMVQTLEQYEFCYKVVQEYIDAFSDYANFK

SMILES	IC50 [1] [µM]	Ratio IC50 [2]	IC50 [3] [µM]	IC50 [4] [µM]	inhibition [5]	inhibition [6]	inhibition [7]	IC50 [8] [µM]	inhibition [9]	inhibition [10]
O=C(NC(Cc1ccc2cc(O)ccc2c1)C(=O)O)c1ccccc1 (racemic)	> 300	1								
O=C(NC(Cc1ccc2cc(OCc3ccccc3F)ccc2c1)C(=O)O)c1ccccc1 (racemic)	6.55	1	9.43	19.4	inactive	inactive	inactive			
COc1ccc(COc2ccc3cc(CC(NC(=O)c4ccccc4)C(=O)O)ccc3c2)cc1 (racemic)	14.3	1								
O=C(NC(Cc1ccc2cc(OCc3ccc(Cl)cc3)ccc2c1)C(=O)O)c1ccccc1 (racemic)	21.7	1								
CC(C)(C)OC(=O)NC(Cc1ccc2cc(O)ccc2c1)C(=O)O (racemic)	> 300	1								
CC(C)(C)OC(=O)NC(Cc1ccc2cc(OCc3ccccc3F)ccc2c1)C(=O)O (racemic)	11.1	1								
NC(Cc1ccc2cc(OCc3ccccc3F)ccc2c1)C(=O)O (racemic)	24.7	1								
O=C(Cc1ccc(Cl)cc1)NC(Cc1ccc2cc(OCc3ccccc3F)ccc2c1)C(=O)O (racemic)	7.91	1	12.9	8.44		inactive	inactive	15.6		
O=C(COc1ccc(Cl)cc1)NC(Cc1ccc2cc(OCc3ccccc3F)ccc2c1)C(=O)O (racemic)	10.8	1	17.5	13.7	inactive	inactive	inactive			
O=C(CCc1ccccc1)NC(Cc1ccc2cc(OCc3ccccc3F)ccc2c1)C(=O)O (racemic)	11.4		27.3	15.2	inactive	inactive	inactive			
O=C(/C=C/c1ccccc1)NC(Cc1ccc2cc(OCc3ccccc3F)ccc2c1)C(=O)O (racemic)	8.88		18.9	14.7	inactive	inactive	inactive			
O=C(/C=C/c1ccccc1F)NC(Cc1ccc2cc(OCc3ccccc3F)ccc2c1)C(=O)O (racemic)	2.49	1	3.02	4.58		inactive	inactive	9.84		
O=C(/C=C/c1cccc(F)c1)NC(Cc1ccc2cc(OCc3ccccc3F)ccc2c1)C(=O)O (racemic)	2.79	1	6.08	5.13		inactive	inactive	26.5		
O=C(/C=C/c1ccc(F)cc1)NC(Cc1ccc2cc(OCc3ccccc3F)ccc2c1)C(=O)O (racemic)	3.38	1	5.96	6.6		inactive	inactive	18.5		
O=C(/C=C/c1ccccc1Cl)NC(Cc1ccc2cc(OCc3ccccc3F)ccc2c1)C(=O)O (racemic)	1.25	3	3.84	3.08		inactive	inactive	2.43	Active	tde
O=C(/C=C/c1cccc(Cl)c1)NC(Cc1ccc2cc(OCc3ccccc3F)ccc2c1)C(=O)O (racemic)	4	1	7.24	5.35		inactive	inactive	13.2		
O=C(/C=C/c1ccc(Cl)cc1)NC(Cc1ccc2cc(OCc3ccccc3F)ccc2c1)C(=O)O (racemic)	2.59	1	4.33	2.63		inactive	inactive	16.3		
O=C(/C=C/c1ccccc1Br)NC(Cc1ccc2cc(OCc3ccccc3F)ccc2c1)C(=O)O (racemic)	1.77	1	4.66	2.89		inactive	inactive	11		
O=C(/C=C/c1ccc(Br)cc1)NC(Cc1ccc2cc(OCc3ccccc3F)ccc2c1)C(=O)O (racemic)	1.57	1	3.67	2.49		inactive	inactive	13		
O=C(/C=C/c1ccc(Cl)cc1Cl)NC(Cc1ccc2cc(OCc3ccccc3F)ccc2c1)C(=O)O (racemic)	4.22	1	6.11	8.93		inactive	inactive	12.5		
O=C(/C=C/c1ccc(Cl)c(Cl)c1)NC(Cc1ccc2cc(OCc3ccccc3F)ccc2c1)C(=O)O (racemic)	4.71		15.3	5.63		inactive	inactive	10.7		
COc1cccc(/C=C/C(=O)NC(Cc2ccc3cc(OCc4ccccc4F)ccc3c2)C(=O)O)c1 (racemic)	8.15	1	15.2	10.7		inactive	inactive	16.4		
COc1ccc(/C=C/C(=O)NC(Cc2ccc3cc(OCc4ccccc4F)ccc3c2)C(=O)O)cc1 (racemic)	5.9	1	9.21	14	inactive	inactive	inactive			
COc1ccc(/C=C/C(=O)NC(Cc2ccc3cc(OCc4ccccc4F)ccc3c2)C(=O)O)cc1OC (racemic)	4.45	1	9.49	7.04	inactive	inactive	inactive			
Cc1ccc(/C=C/C(=O)NC(Cc2ccc3cc(OCc4ccccc4F)ccc3c2)C(=O)O)cc1 (racemic)	6.48	1	18.2	11.6	inactive	inactive	inactive			
C[C@H]1[C@H](C)CC[C@]2(C(=O)O)CC[C@]3(C)C(=CC[C@@H]4[C@@]5(C)CC[C@H](O)C(C)(C)[C@@H]5CC[C@]43C)[C@H]12 [URSOLIC ACID]			6.7							

Reference: ChEMBL document CHEMBL1821688, “Synthesis and biological evaluation of (±)-3-(2-(2-fluorobenzyloxy) naphthalen-6-yl)-2-aminopropanoic acid derivatives as novel PTP1B inhibitors” (Eur J Med Chem, 2011)
